Tests used:
[1] = test system: UACC-257; experiment: Cytotoxicity against human UACC257 cells assessed as cell growth at 10 uM after 48 hrs by SRB assay relative to control; format: functional; conditions: UACC-257, 48 h, read-out: Activity
Method in brief: (§1)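 NCI-60 one-dose screen run by NCI DTP: each cell line exposed to a single 10 µM dose, and percentage growth recorded against untreated growth.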

[2] = test system: OVCAR-3; experiment: Cytotoxicity against human OVCAR3 cells assessed as cell growth at 10 uM after 48 hrs by SRB assay relative to control; format: functional; conditions: OVCAR-3, 48 h, read-out: Activity
Method in brief: (§2)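 First-stage NCI DTP one-dose screen against the 60 human tumour cell line panel. Compounds were tested at a single 10 μM level, and results are given as growth percentage.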

[3] = test system: OVCAR-4; experiment: Cytotoxicity against human OVCAR4 cells assessed as cell growth at 10 uM after 48 hrs by SRB assay relative to control; format: functional; conditions: OVCAR-4, 48 h, read-out: Activity; method in brief: as §2
[4] = test system: OVCAR-8; experiment: Cytotoxicity against human OVCAR8 cells assessed as cell growth at 10 uM after 48 hrs by SRB assay relative to control; format: functional; conditions: OVCAR-8, 48 h, read-out: Activity; method in brief: as §2
[5] = test system: SK-OV-3; experiment: Cytotoxicity against human SKOV3 cells assessed as cell growth at 10 uM after 48 hrs by SRB assay relative to control; format: functional; conditions: SK-OV-3, 48 h, read-out: Activity; method in brief: as §2
[6] = test system: A498; experiment: Cytotoxicity against human A498 cells assessed as cell growth at 10 uM after 48 hrs by SRB assay relative to control; format: functional; conditions: A498, 48 h, read-out: Activity
Method in brief: (§3)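 First-stage NCI-60 screen by the NCI Developmental Therapeutics Program. Each compound was tested once at a single concentration of 10 μM against the 60-cell-line panel. Growth percentage was reported for each cell line.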

[7] = test system: RXF 393; experiment: Cytotoxicity against human RXF393 cells assessed as cell growth at 10 uM after 48 hrs by SRB assay relative to control; format: functional; conditions: RXF 393, 48 h, read-out: Activity; method in brief: as §2
[8] = test system: TK-10; experiment: Cytotoxicity against human TK10 cells assessed as cell growth at 10 uM after 48 hrs by SRB assay relative to control; format: functional; conditions: TK-10, 48 h, read-out: Activity; method in brief: as §1
[9] = test system: DU-145; experiment: Cytotoxicity against human DU145 cells assessed as cell growth at 10 uM after 48 hrs by SRB assay relative to control; format: functional; conditions: DU-145, 48 h, read-out: Activity; method in brief: as §3
[10] = test system: MCF7; experiment: Cytotoxicity against human MCF7 cells assessed as cell growth at 10 uM after 48 hrs by SRB assay relative to control; format: functional; conditions: MCF7, 48 h, read-out: Activity; method in brief: as §3
[11] = test system: MDA-MB-231; experiment: Cytotoxicity against human MDA-MB-231 cells assessed as cell growth at 10 uM after 48 hrs by SRB assay relative to control; format: functional; conditions: MDA-MB-231, 48 h, read-out: Activity; method in brief: as §2
[12] = Cytotoxicity against human Hs578T cells assessed as cell growth at 10 uM after 48 hrs by SRB assay relative to control; format: functional; conditions: Hs-578T, read-out: Activity; method in brief: as §3
[13] = test system: BT-549; experiment: Cytotoxicity against human BT549 cells assessed as cell growth at 10 uM after 48 hrs by SRB assay relative to control; format: functional; conditions: BT-549, 48 h, read-out: Activity; method in brief: as §3
[14] = test system: T47D; experiment: Cytotoxicity against human T47D cells assessed as cell growth at 10 uM after 48 hrs by SRB assay relative to control; format: functional; conditions: read-out: Activity; method in brief: as §1
[15] = test system: PC-3; experiment: Cytotoxicity against human PC3 cells after 48 hrs by SRB assay; format: functional, cell-based; conditions: PC-3, 48 h
Method in brief: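 Second-stage NCI-60 panel run by the NCI Developmental Therapeutics Program, covering nine tumour subpanels. Five concentrations were tested: 0.01, 0.1, 1, 10 and 100 μM. Percentage growth at each level was plotted against log10 drug concentration. GI50, TGI and LC50 were read from these dose-response curves. Subpanel MID values were divided into the full-panel MID to give selectivity ratios.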

[16] = test system: CCRF-CEM; experiment: Cytotoxicity against human CCRF-CEM cells assessed as cell growth at 10 uM after 48 hrs by SRB assay relative to control; format: functional; conditions: read-out: Activity; method in brief: as §3
[17] = test system: HL-60(TB); experiment: Cytotoxicity against human HL-60(TB) cells assessed as cell growth at 10 uM after 48 hrs by SRB assay relative to control; format: functional; conditions: HL-60, 48 h, read-out: Activity
Method in brief: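 NCI Developmental Therapeutics Program 60-cell-line screen, first stage: a single dose of 10 μM against the panel, reported as percentage growth.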

[18] = test system: SR; experiment: Cytotoxicity against human SR cells assessed as cell growth at 10 uM after 48 hrs by SRB assay relative to control; format: functional; conditions: read-out: Activity; method in brief: as §1
[19] = test system: A549; experiment: Cytotoxicity against human A549 cells assessed as cell growth at 10 uM after 48 hrs by SRB assay relative to control; format: functional; conditions: A549, 48 h, read-out: Activity; method in brief: as §3
[20] = test system: HOP-62; experiment: Cytotoxicity against human HOP62 cells assessed as cell growth at 10 uM after 48 hrs by SRB assay relative to control; format: functional; conditions: HOP-62, 48 h, read-out: Activity; method in brief: as §3
[21] = test system: NCI-H226; experiment: Cytotoxicity against human NCI-H226 cells assessed as cell growth at 10 uM after 48 hrs by SRB assay relative to control; format: functional; conditions: NCI-H226, 48 h, read-out: Activity; method in brief: as §2
[22] = test system: NCI-H322M; experiment: Cytotoxicity against human NCI-H322M cells assessed as cell growth at 10 uM after 48 hrs by SRB assay relative to control; format: functional; conditions: read-out: Activity; method in brief: as §2
[23] = test system: NCI-H460; experiment: Cytotoxicity against human NCI-H460 cells assessed as cell growth at 10 uM after 48 hrs by SRB assay relative to control; format: functional; conditions: NCI-H460, 48 h, read-out: Activity; method in brief: as §2
[24] = test system: COLO 205; experiment: Cytotoxicity against human COLO205 cells assessed as cell growth at 10 uM after 48 hrs by SRB assay relative to control; format: functional; conditions: COLO 205, 48 h, read-out: Activity; method in brief: as §3
[25] = test system: HCT-116; experiment: Cytotoxicity against human HCT116 cells assessed as cell growth at 10 uM after 48 hrs by SRB assay relative to control; format: functional; conditions: HCT-116, 48 h, read-out: Activity; method in brief: as §3
[26] = test system: SF-295; experiment: Cytotoxicity against human SF295 cells assessed as cell growth at 10 uM after 48 hrs by SRB assay relative to control; format: functional; conditions: SF-295, 48 h, read-out: Activity; method in brief: as §2
[27] = test system: SF-539; experiment: Cytotoxicity against human SF539 cells assessed as cell growth at 10 uM after 48 hrs by SRB assay relative to control; format: functional; conditions: SF-539, 48 h, read-out: Activity; method in brief: as §2
[28] = test system: SNB-19; experiment: Cytotoxicity against human SNB19 cells assessed as cell growth at 10 uM after 48 hrs by SRB assay relative to control; format: functional; conditions: SNB-19, 48 h, read-out: Activity; method in brief: as §1
[29] = test system: U-251; experiment: Cytotoxicity against human U251 cells assessed as cell growth at 10 uM after 48 hrs by SRB assay relative to control; format: functional; conditions: U-251, 48 h, read-out: Activity; method in brief: as §1
[30] = test system: OVCAR-5; experiment: Cytotoxicity against human OVCAR5 cells assessed as cell growth at 10 uM after 48 hrs by SRB assay relative to control; format: functional; conditions: OVCAR-5, 48 h, read-out: Activity; method in brief: as §2

SMILES	growth at 10 µM [1] [%]	growth at 10 µM [2] [%]	growth at 10 µM [4] [%]	growth at 10 µM [7] [%]	growth at 10 µM [8] [%]	growth at 10 µM [9] [%]	growth at 10 µM [10] [%]	growth at 10 µM [11] [%]	growth at 10 µM [12] [%]	growth at 10 µM [13] [%]	growth at 10 µM [14] [%]	IC50 [15] [µM]	growth at 10 µM [17] [%]	growth at 10 µM [18] [%]	growth at 10 µM [19] [%]	growth at 10 µM [20] [%]	growth at 10 µM [21] [%]	growth at 10 µM [23] [%]	growth at 10 µM [24] [%]	growth at 10 µM [25] [%]	also measured
O=C1c2ccccc2C(=O)c2c1cc(SCc1ccccc1)c1nsnc21	58.9	25.3	6.01	68.1	130	82.2	56.4	-13.4	60	96.2	-46.1	> 15	70.3	1.25	102	83.7	101	92	103	53.1	growth at 10 µM [3]: -68.2%; growth at 10 µM [5]: 80.3%; growth at 10 µM [6]: 88.6%; growth at 10 µM [16]: 0.65%; growth at 10 µM [22]: 98.4%; growth at 10 µM [26]: 91.6%; growth at 10 µM [27]: 68.3%; growth at 10 µM [28]: 94.3%; growth at 10 µM [29]: 30.5%
Cc1cccc(C)c1Sc1cc2c(c3nsnc13)C(=O)c1ccccc1C2=O	86.6	1	59	76.2	119	106	68.6	30.6	82.4	105	66.8	6.74	47.8	35.5	90.2	90	78.3	87.4	98.8	65	growth at 10 µM [3]: 4%; growth at 10 µM [30]: 114%; growth at 10 µM [16]: 34.8%; growth at 10 µM [22]: 83.8%; growth at 10 µM [26]: 91.1%; growth at 10 µM [27]: 84.5%; growth at 10 µM [28]: 94.8%; growth at 10 µM [29]: 53.9%
O=C1c2ccccc2C(=O)c2c1cc(SCc1ccc(Cl)cc1)c1nsnc21	78.7	113	94.2	105	122	115	83	95.2	88.6	115	83.8	> 15	57.4	63.7	101	89.2	82.1	105	99.9	115	growth at 10 µM [3]: 84.2%; growth at 10 µM [30]: 104%; growth at 10 µM [22]: 94.1%; growth at 10 µM [27]: 98%; growth at 10 µM [28]: 104%; growth at 10 µM [29]: 94.4%
CC(C)Sc1cc2c(c3nsnc13)C(=O)c1ccccc1C2=O	-91.7	-60.3	-22.6	13.6	30.3	6.66	-68.8	-35.9	-9.16	10.8	-24.4	3.69	-41.2	-48	-8.14	13.2	10.2	4.92	102	-36.7	growth at 10 µM [3]: -100%; growth at 10 µM [30]: -27.9%; growth at 10 µM [16]: -45%; growth at 10 µM [22]: -0.8%; growth at 10 µM [26]: -16.6%; growth at 10 µM [27]: -47%; growth at 10 µM [28]: 21.9%; growth at 10 µM [29]: -23.1%
O=C1c2ccccc2C(=O)c2c1cc(Sc1ccc(F)cc1F)c1nsnc21	43.9	-52.3	0.32	36.7	112	41.3	6.58	-9.73	50.1	66.4	-28.6	14.8	-37.7	0.2	112	58.5	88.8	83.6	104	-63.1	growth at 10 µM [30]: 110%; growth at 10 µM [5]: 92.6%; growth at 10 µM [6]: 50.8%; growth at 10 µM [26]: 68.8%; growth at 10 µM [27]: 58.8%; growth at 10 µM [28]: 87.3%; growth at 10 µM [29]: 34.5%
CSc1ccc(Sc2cc3c(c4nsnc24)C(=O)c2ccccc2C3=O)cc1	110	103	97.4	107	128	101	82.9	78.8	96.5	108	86.6	> 15	105	96.3	105	102	79.7	106	117	102	growth at 10 µM [30]: 108%; growth at 10 µM [5]: 102%; growth at 10 µM [6]: 56%; growth at 10 µM [26]: 98.9%; growth at 10 µM [27]: 96.5%; growth at 10 µM [28]: 102%; growth at 10 µM [29]: 104%
O=C1c2ccccc2C(=O)c2c1cc(Sc1cc(Cl)ccc1Cl)c1nsnc21	119	99.4	85.1	91.5	112	102	85.2	82.4	72.5	79.7	63.4	> 15	72.7	41.1	103	63.2	112	101	110	81.9	growth at 10 µM [30]: 109%; growth at 10 µM [5]: 84.1%; growth at 10 µM [6]: 87.7%; growth at 10 µM [26]: 78.9%; growth at 10 µM [27]: 88.7%; growth at 10 µM [28]: 84.4%; growth at 10 µM [29]: 63.6%
